Measured values as given in ChEMBL document CHEMBL2057139, “Synthesis, antimalarial activity and cytotoxicity of 10-aminoethylether derivatives of artemisinin” (Bioorg Med Chem, 2012).

Key:
[1] = tested on: Plasmodium falciparum; test: Antimalarial activity against asexual erythrocyte stage of chloroquine-sensitive Plasmodium falciparum D10 by parasite lactate dehydrogenase assay; format: functional, organism-based
How it was run: (§1)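 Asexual erythrocyte-stage P. falciparum kept in continuous culture (modified Trager–Jensen). Growth was read by parasite lactate dehydrogenase assay. Stocks were 20 mg/ml in 100% DMSO, sonicated, and tested as suspension if not dissolved. Full dose–response started at 100 ng/ml, with 2-fold serial dilution in complete medium to 10 concentrations (lowest 0.2 ng/ml). Each strain was tested in triplicate on one occasion. IC50 is 50% parasite growth inhibition.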

[2] = tested on: Plasmodium falciparum; test: Antimalarial activity against asexual erythrocyte stage of chloroquine-resistant Plasmodium falciparum Dd2 by parasite lactate dehydrogenase assay; format: functional, organism-based; how it was run: as §1
[3] = tested on: CHO; test: Cytotoxicity against CHO cells by MTT assay; format: cell-based, Cricetulus griseus; settings: for Activity: chinese hamster, cho; for IC50: Cricetulus griseus, CHO
[4] = tested on: Plasmodium falciparum; test: Resistance index ratio of IC50 for asexual erythrocyte stage of chloroquine-resistant Plasmodium falciparum Dd2 to IC50 for asexual erythrocyte stage of chloroquine-sensitive Plasmodium falciparum D10; format: functional

## C[C@H]1[C@@H](OCCN2CCOCC2)O[C@@H]2O[C@@]3(C)CC[C@H]4[C@H](C)CC[C@@H]1[C@@]24OO3.O=C(O)C(=O)O
[1]
  IC50: 4.64 nM
[2]
  IC50: 16.2 nM
[3]
  Activity: Non-toxic
[4]
  Ratio IC50: 3.483

## C[C@H]1[C@@H](OCCNCCN2CCOCC2)O[C@@H]2O[C@@]3(C)CC[C@H]4[C@H](C)CC[C@@H]1[C@@]24OO3.O=C(O)C(=O)O
[1]
  IC50: 6.88 nM
[2]
  IC50: 61.6 nM
[3]
  Activity: Non-toxic
[4]
  Ratio IC50: 8.945

## C[C@H]1[C@@H](OCCN2CCCCC2)O[C@@H]2O[C@@]3(C)CC[C@H]4[C@H](C)CC[C@@H]1[C@@]24OO3.O=C(O)C(=O)O
[1]
  IC50: 3.31 nM
[2]
  IC50: 32.1 nM
[3]
  Activity: Non-toxic
[4]
  Ratio IC50: 9.695

## C[C@H]1[C@@H](OCCNCCN2CCCCC2)O[C@@H]2O[C@@]3(C)CC[C@H]4[C@H](C)CC[C@@H]1[C@@]24OO3.O=C(O)C(=O)O
[1]
  IC50: 6.72 nM
[2]
  IC50: 66.7 nM
[3]
  Activity: Non-toxic
[4]
  Ratio IC50: 9.932

## CC(C)N(CCNCCO[C@H]1O[C@@H]2O[C@@]3(C)CC[C@H]4[C@H](C)CC[C@@H]([C@H]1C)[C@@]24OO3)C(C)C.O=C(O)C(=O)O
[1]
  IC50: 1.83 nM
[2]
  IC50: 48.1 nM
[3]
  Activity: Non-toxic
[4]
  Ratio IC50: 26.24

## C[C@H]1[C@@H](OCCNCc2ccco2)O[C@@H]2O[C@@]3(C)CC[C@H]4[C@H](C)CC[C@@H]1[C@@]24OO3.O=C(O)C(=O)O
[1]
  IC50: 2.41 nM
[2]
  IC50: 21.4 nM
[3]
  IC50: 79700 nM
[4]
  Ratio IC50: 8.858

## C[C@H]1[C@@H](OCCN(C)Cc2ccccc2)O[C@@H]2O[C@@]3(C)CC[C@H]4[C@H](C)CC[C@@H]1[C@@]24OO3.O=C(O)C(=O)O
[1]
  IC50: 1.44 nM
[2]
  IC50: 20.1 nM
[3]
  IC50: 141000 nM
[4]
  Ratio IC50: 13.888

## C[C@H]1[C@@H](OCCNCCCn2ccnc2)O[C@@H]2O[C@@]3(C)CC[C@H]4[C@H](C)CC[C@@H]1[C@@]24OO3.O=C(O)C(=O)O
[1]
  IC50: 6.04 nM
[2]
  IC50: 189 nM
[3]
  Activity: Non-toxic
[4]
  Ratio IC50: 31.343

## C[C@H]1[C@@H](OCCNCCNc2ccccc2)O[C@@H]2O[C@@]3(C)CC[C@H]4[C@H](C)CC[C@@H]1[C@@]24OO3.O=C(O)C(=O)O
[1]
  IC50: 2.61 nM
[2]
  IC50: 55.1 nM
[3]
  IC50: 47500 nM
[4]
  Ratio IC50: 21.086

## C[C@H]1[C@@H](OCCN2CCNCC2)O[C@@H]2O[C@@]3(C)CC[C@H]4[C@H](C)CC[C@@H]1[C@@]24OO3.O=C(O)C(=O)O
[1]
  IC50: 1.8 nM
[2]
  IC50: 50.9 nM
[3]
  Activity: Non-toxic
[4]
  Ratio IC50: 28.318

## CC(C)CNCCO[C@H]1O[C@@H]2O[C@@]3(C)CC[C@H]4[C@H](C)CC[C@@H]([C@H]1C)[C@@]24OO3.O=C(O)C(=O)O
[1]
  IC50: 4.01 nM
[2]
  IC50: 54.9 nM
[3]
  IC50: 72900 nM
[4]
  Ratio IC50: 13.68

## C[C@H]1[C@@H](O)O[C@@H]2O[C@@]3(C)CC[C@H]4[C@H](C)CC[C@@H]1[C@@]24OO3 [ARTENIMOL]
[1]
  IC50: 0.785 nM
[2]
  IC50: 3.48 nM
[4]
  Ratio IC50: 4.433

## CC[C@H]1CN2CCc3cc(OC)c(OC)cc3[C@@H]2C[C@@H]1C[C@H]1NCCc2cc(OC)c(OC)cc21 [EMETINE]
[3]
  IC50: 19.8 nM

## C[C@H]1[C@H](OC(=O)CCC(=O)[O-])O[C@@H]2O[C@@]3(C)CC[C@H]4[C@H](C)CC[C@@H]1[C@@]24OO3.[Na+] [SODIUM ARESUNATE]
[1]
  IC50: 0.933 nM
[2]
  IC50: 25.9 nM
[4]
  Ratio IC50: 27.719
